Assay results from ChEMBL document CHEMBL1135780, “6-Chloro-3-alkylamino-4H-thieno[3,2-e]-1,2,4-thiadiazine 1,1-dioxide derivatives potently and selectively activate ATP sensitive potassium channels of pancreatic beta-cells” (J Med Chem, 2002).

Columns and labels:
[1] = Oral bioavailability in rat (Sprague-Dawley); format: ADME, organism-based; details: Sprague-Dawley, in vivo
Summary of the method: (§1)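 Cassette dosing, two compounds per cassette, in Sprague–Dawley rats of about 180 g, n = 2. iv doses 0.5 or 0.89 mg/kg; oral doses 1.89 or 2.0 mg/kg. Vehicle 0.1 M potassium phosphate pH 8.0, or PEG 300 based. Heart-puncture sampling, one rat per point. Plasma levels by LC/MS/MS; noncompartmental analysis.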

[2] = Acid dissociation constant was determined; format: ADME
Summary of the method: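 Potentiometric titration from pH 2 to 10.5 in 80% MeOH cosolvent. Three titrations on the same sample, with 0.15 M KCl added before the second. psKa values extrapolated to 0% cosolvent by Yasuda–Shedlovsky.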

[3] = Half life after oral administration to Sprague-Dawley rats; format: ADME, organism-based; details: rat, in vivo; summary of the method: as §1
Beta-TC6 [4] = test: Percentage insulin release in vitro in beta-TC6 cells; format: functional; details: Mus musculus
Summary of the method: (§2)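 βTC6 cells, 5 × 10⁴/well, grown 3 days in DMEM + 10% FCS, 11 mM glucose, 20 mM Hepes. Washed twice in NN buffer with 0.1% BSA, preincubated 60 min, then 3 h with 22 mM glucose, 0.1 mM IBMX and serial compound dilutions. Insulin in supernatant measured by in-house ELISA (guinea pig anti-insulin, rat insulin standard). Reference compound as positive control.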

Beta-TC6 [5] = test: Ability to inhibit the release of insulin from the mouse beta-TC6 cell line; format: functional, cell-based; summary of the method: as §2
[6] = Changes in potassium fluxes assessed in the glucose responsive insulin-producing murine cell line beta-TC3; format: functional, cell-based, Mus musculus
Summary of the method: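 βTC3 membrane potential read as DiBAC4(3) fluorescence at 0.01, 0.1, 1, 10 and 100 µM, four wells each. Signal normalized to each well's initial value and expressed as fractional fluorescence change over 45 min incubation. EC50 from four-parameter nonlinear fit; mean ± SEM of at least three independent experiments.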

Rattus norvegicus [7] = species on record: Rattus norvegicus; test: Maximum change in MAP in rat; format: functional
Summary of the method: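 Anaesthetized male Sprague–Dawley rats given 3 mg/kg iv bolus (0.3 mg/kg for one compound) in 0.15% NaOH/saline via jugular cannula. Maximal percent change in mean arterial pressure over 5 min after dosing; mean ± SEM, 2–4 animals.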

Rattus norvegicus [8] = species on record: Rattus norvegicus; test: Ability to relax phenylephrine-contracted rat aorta rings; format: functional
Rattus norvegicus [9] = species on record: Rattus norvegicus; test: Inhibition of glucose-stimulated insulin release from Wistar rat islets; format: functional
Summary of the method: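 Isolated rat islets held overnight in RPMI, 10% FCS, 11 mM glucose, then 10 islets/well overnight in DMEM, 10% FCS, 3 mM glucose. Run like the βTC6 assay (60 min NN buffer preincubation, 3 h with 22 mM glucose and serial dilutions) without IBMX. Insulin by in-house ELISA.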

Rattus norvegicus [10] = species on record: Rattus norvegicus; test: Reduction in plasma insulin in 30 min post-injection in rat; format: functional; set-up: concentration or dose not given beside the values
Summary of the method: (§3)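 Postprandial male Sprague–Dawley rats, 280–320 g, under Hypnorm/Dormicum at 37 °C. 3 mg/kg iv bolus over 20 s via jugular cannula (0.3 mg/kg for one compound), dissolved in 0.15% NaOH and saline. Blood taken every 5–10 min from 15 min pre- to 30 min postinjection. Plasma insulin by ELISA, as % reduction from pre-dose level. 2–4 animals.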

Rattus norvegicus [11] = species on record: Rattus norvegicus; test: Maximum reduction in plasma insulin in rat; format: functional; summary of the method: as §3
[12] = molecular target: T1, Sulfonylurea receptor 1, Kir6.2 (Homo sapiens, UniProt Q09428+Q14654); test: Inhibition of [3H]glibenclamide binding to HEK293 cells co-expressing human Sulfonylurea receptor SUR1 and Inward rectifier K+ channel Kir6.2 without ATP; format: cell-based
T1 sequence (Q14654 whole entry): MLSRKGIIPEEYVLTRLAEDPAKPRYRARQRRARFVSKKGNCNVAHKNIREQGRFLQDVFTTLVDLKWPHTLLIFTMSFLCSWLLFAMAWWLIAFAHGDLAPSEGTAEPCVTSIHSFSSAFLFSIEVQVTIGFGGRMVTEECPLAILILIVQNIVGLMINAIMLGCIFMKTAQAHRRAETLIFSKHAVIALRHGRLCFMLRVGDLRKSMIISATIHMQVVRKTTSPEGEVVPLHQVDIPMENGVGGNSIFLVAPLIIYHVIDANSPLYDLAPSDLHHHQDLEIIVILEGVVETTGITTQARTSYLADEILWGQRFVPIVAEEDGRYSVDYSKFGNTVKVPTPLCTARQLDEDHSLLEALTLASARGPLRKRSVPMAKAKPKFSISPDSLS
T1 sequence (Q09428 whole entry): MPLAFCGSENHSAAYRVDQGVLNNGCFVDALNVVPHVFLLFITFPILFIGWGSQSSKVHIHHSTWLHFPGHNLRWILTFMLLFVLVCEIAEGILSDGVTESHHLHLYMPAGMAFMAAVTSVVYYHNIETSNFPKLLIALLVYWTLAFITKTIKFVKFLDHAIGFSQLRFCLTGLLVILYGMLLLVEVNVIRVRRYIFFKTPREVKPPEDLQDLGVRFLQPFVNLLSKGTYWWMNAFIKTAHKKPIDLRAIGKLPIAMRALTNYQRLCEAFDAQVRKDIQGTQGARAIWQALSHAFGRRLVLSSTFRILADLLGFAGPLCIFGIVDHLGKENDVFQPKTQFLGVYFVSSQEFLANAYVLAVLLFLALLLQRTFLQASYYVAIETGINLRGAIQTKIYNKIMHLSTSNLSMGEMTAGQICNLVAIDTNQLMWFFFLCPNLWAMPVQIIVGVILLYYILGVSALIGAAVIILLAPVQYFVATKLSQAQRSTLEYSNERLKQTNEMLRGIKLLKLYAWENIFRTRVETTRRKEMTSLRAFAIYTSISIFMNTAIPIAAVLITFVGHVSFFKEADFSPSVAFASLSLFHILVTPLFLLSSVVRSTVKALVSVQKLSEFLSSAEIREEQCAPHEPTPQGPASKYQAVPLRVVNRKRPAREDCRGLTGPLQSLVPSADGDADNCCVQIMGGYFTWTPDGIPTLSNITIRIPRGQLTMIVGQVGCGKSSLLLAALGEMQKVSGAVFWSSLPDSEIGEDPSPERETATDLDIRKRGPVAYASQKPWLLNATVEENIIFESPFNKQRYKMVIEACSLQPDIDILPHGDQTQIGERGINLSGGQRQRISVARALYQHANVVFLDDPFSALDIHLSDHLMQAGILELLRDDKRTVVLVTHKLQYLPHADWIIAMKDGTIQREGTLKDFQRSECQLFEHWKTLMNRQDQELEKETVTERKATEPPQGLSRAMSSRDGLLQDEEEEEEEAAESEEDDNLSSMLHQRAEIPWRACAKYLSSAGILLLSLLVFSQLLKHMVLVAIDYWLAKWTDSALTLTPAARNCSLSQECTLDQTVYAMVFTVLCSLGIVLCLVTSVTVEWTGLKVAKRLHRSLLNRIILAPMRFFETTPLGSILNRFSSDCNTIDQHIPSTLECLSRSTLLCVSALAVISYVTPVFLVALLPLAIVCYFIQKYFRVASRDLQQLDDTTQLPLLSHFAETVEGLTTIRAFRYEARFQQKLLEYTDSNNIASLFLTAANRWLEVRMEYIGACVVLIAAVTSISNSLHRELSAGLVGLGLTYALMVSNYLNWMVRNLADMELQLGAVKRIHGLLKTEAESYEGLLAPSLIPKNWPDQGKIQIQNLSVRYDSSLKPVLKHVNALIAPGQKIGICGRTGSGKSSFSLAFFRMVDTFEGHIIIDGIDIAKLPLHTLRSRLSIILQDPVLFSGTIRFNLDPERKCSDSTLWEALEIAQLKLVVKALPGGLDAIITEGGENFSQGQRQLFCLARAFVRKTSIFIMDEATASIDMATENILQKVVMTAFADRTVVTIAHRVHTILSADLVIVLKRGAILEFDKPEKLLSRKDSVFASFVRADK
Summary of the method: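 Membranes from HEK293 cells stably expressing human SUR1/Kir6.2 (100 µg/mL protein) incubated 1 h at 37 °C with 1 nM [3H]glibenclamide in 30 mM HEPES pH 7.4, here without MgCl2 and ATP. Nonspecific binding with 10 µM glipizide. Rapid filtration, scintillation counting; IC50 by one- or two-site sigmoid nonlinear regression.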

[13] = molecular target: T1, Sulfonylurea receptor 1, Kir6.2; test: Inhibition of [3H]glibenclamide binding to HEK293 cells co-expressing human Sulfonylurea receptor SUR1 and Inward rectifier K+ channel Kir6.2 at high affinity state with 2 mM MgATP; format: cell-based
[14] = molecular target: T1, Sulfonylurea receptor 1, Kir6.2; test: Inhibition of [3H]glibenclamide binding to HEK293 cells co-expressing human Sulfonylurea receptor SUR1 and Inward rectifier K+ channel Kir6.2 at low affinity state with 2 mM MgATP; format: cell-based
[15] = system: βTC6 cells (Mus musculus); test: Inhibition of glucose-stimulated insulin release from βTC6 cells
Beta-TC6 [16] = test: Maximum inhibition of glucose stimulated insulin release from mouse beta-TC6 cells at 10 uM in vitro.; format: functional
Rattus norvegicus [17] = species on record: Rattus norvegicus; test: Effective concentration require for relaxation of rat aorta rings; format: functional

bioavailability [1]	pKa [2]	half-life [3]	IC50 (Beta-TC6 [5])	EC50 [6]	EC50 (Rattus norvegicus [8])	IC50 (Rattus norvegicus [9])	IC50 [12]	IC50 [13]	IC50 [14]	EC50 (Rattus norvegicus [17])	Structure (SMILES)	Emax (Beta-TC6 [4])	Change (Rattus norvegicus [7])	Reduction (Rattus norvegicus [10])	Reduction (Rattus norvegicus [11])	Emax [15]	Emax at 10 µM (Beta-TC6 [16])
90%	8.54	2.72 h	0.24 µM	0.3 µM	70 µM	0.06 µM	487 µM	0.64 µM	224 µM	–	CC[C@@H](C)NC1=NS(=O)(=O)c2sc(Cl)cc2N1	82%	-17%	94%	97%	82%	–
–	–	–	21.2 µM	> 100 µM	17.3 µM	–	–	–	–	17.3 µM	CNC1=NS(=O)(=O)c2sc(Cl)cc2N1	–	–	–	–	–	35%
